Source: PubChem BioAssay (Broad Institute)
FGF22 binding = shifts melting point of recombinant human FGF22 | Q9HCT0 | recombinant FGF22 thermal shift, SYPRO orange fluorescence; percent of sucrose octasulfate shift, DMSO zero | activity (Tm shift, normalised), % at 9.99 µM | hit rate 1.5% among 340,000 | AID 651658;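 active means mean Tm shift, scaled 0 neutral to 100 positive control, at about 1.3% or above, every replicate too, limit read from the data; inconclusive means no clear call, values can overlap the other calls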
E-sel inducer = induces E-selectin expression in human endothelial cells | P16581 | HUVEC E-selectin immunofluorescence imaging; normalized: neutral wells 0, TNF-alpha wells 100 | hit rate 0.37% among 260,000 | activation, % at 7.58 µM | AID 686992;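 active means mean E-selectin-positive cell signal at least 10% of the positive control, reached in at least 60% of replicates, without over 20% cell loss; inconclusive means no rule given, readout overlaps actives, possibly toxicity-flagged; inactive means the rest, including those meeting only one limit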
Target sequence (P16581 whole entry, looked up): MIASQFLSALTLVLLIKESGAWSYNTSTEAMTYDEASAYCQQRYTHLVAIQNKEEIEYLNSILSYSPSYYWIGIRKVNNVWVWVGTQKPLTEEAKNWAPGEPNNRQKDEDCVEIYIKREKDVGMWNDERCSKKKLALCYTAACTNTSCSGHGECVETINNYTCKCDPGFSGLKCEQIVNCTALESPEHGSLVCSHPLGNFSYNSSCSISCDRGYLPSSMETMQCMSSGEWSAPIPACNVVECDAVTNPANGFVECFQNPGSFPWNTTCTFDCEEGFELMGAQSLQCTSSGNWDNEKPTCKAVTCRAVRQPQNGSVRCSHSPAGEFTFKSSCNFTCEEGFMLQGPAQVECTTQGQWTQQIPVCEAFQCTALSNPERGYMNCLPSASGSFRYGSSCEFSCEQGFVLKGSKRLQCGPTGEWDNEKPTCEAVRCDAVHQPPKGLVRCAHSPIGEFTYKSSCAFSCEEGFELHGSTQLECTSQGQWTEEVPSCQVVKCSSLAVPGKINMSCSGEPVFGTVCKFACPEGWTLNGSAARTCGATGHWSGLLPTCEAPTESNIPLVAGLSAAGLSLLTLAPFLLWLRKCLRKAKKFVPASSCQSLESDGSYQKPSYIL
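Read-out basis: % PE-positive cells; Test system: HUVEC primary endothelial cells; Technique: immunofluorescence imaging; Dosing: single-point compound dose.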
Xi reactivation = activators of X-chromosome reactivation in mouse fibroblasts | XiGFP mouse fibroblasts, % GFP-positive cells imaging, 3 d; cells co-treated with 5-aza-dC sensitizer; scaled so ellipticine positive control = 100% | activation, % at 7.58 µM | hit rate 0.055% among 360,000 | AID 743238;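 active means mean normalized replicate activation at least 10% and every replicate at or above 10%; inconclusive means only one of the two criteria met; inactive means mean below 10% and not all replicates reach 10%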;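 further: 0% = median of on-plate neutral control wells and 100% = ellipticine 6 µM median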
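Assay system – SV40-immortalized XiGFP fibroblast cells, line 68-5-11 · Buffer or medium – DMEM supplemented with 5-aza-dC as sensitizing agent · Dosing – one concentration, pinned · Benchmarks – positive control ellipticine, 6 µM final · Times – 3 days compound exposure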
Statin myotox sup = protects C2C12 myotubes from simvastatin toxicity; ATP luminescence, 48 h; scaled: DMSO 0, geranylgeraniol control 100; rescue of ATP level, % at 7.49 µM; hit rate 0.78% among 330,000; AID 602340;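 active means mean ATP rescue above about 67%, or every replicate alone reaching that limit, limit read from the data, passing the limit was not always enough; inconclusive means no clear call, values can overlap the other calls; inactive means mean under the limit and some replicate under it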;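 further: myotubes were challenged with 10 µM simvastatin during compound exposure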
PglD DTNB = inhibitors of Campylobacter jejuni PglD acetyltransferase. inhibition, % at 12.5 µM. hit rate 0.098% among 360,000. purified PglD enzyme, DTNB colorimetric CoA detection. AID 602405; in the data active means inhibition above about 16%, passing the limit was not always enough; inconclusive means no clear call, values can overlap the other calls
DENV2 CPE = inhibitors of DENV2 cytopathic effect. DENV2-infected cells, cytopathic effect rescue, plate reader. CPE inhibition, % at 9.99 µM. hit rate 1.7% among 350,000; in the data active means CPE inhibition above about 20%, passing the limit was not always enough; inconclusive means no clear call, values can overlap the other calls; tested in BHK-21 cells;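 further: 0% = median of neutral control wells and 100% = median of positive control wells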
The depositor's hits bear a star; ? = inconclusive; . = not tested or not shown. Rows were chosen to be rich in hits. Some 3.3% of all compounds tested hit in one or more screens of this group.

SMILES	FGF22 binding	E-sel inducer	Xi reactivation	Statin myotox sup	PglD DTNB	DENV2 CPE
CC(C)CC#Cc1cnc2c(c1)C(=O)N([C@H](C)CO)C[C@@H](C)[C@@H](CN(C)C(=O)c1ccc(F)cc1)O2	0	1	-1	13	4	21*
CO[C@H]1CN(C)C(=O)c2ccc(NC(=O)NC(C)C)cc2OC[C@@H](C)N(C(=O)NC(C)C)C[C@H]1C	-1	0	0	-6	-1	4
C[C@@H]1CN([C@@H](C)CO)C(=O)c2cc(NC(=O)Nc3cccc4ccccc34)ccc2O[C@@H](C)CCCCO[C@H]1CN(C)C(=O)NC1CCCCC1	0	0	0	9	4	-2
CC(C)n1cnnc1SCC(=O)Nc1cccnc1Cl	0	.	0	24	4	68*
CO[C@H]1CN(C)C(=O)c2ccc(NC(=O)C3CC3)cc2OC[C@@H](C)N(C(=O)c2ccccc2)C[C@@H]1C	0	0	-1	2	8	5
CO[C@H]1/C=C/O[C@@]2(C)Oc3c(C)c(O)c4c(O)c(c5c(c4c3C2=O)NC2(CCN(CC(C)C)CC2)N=5)=NC(=O)/C(C)=C\C=C\[C@H](C)[C@H](O)[C@@H](C)[C@@H](O)[C@@H](C)[C@H](OC(C)=O)[C@@H]1C	0	.	.	-34	-2	110*
Cc1ccc(S(=O)(=O)N[C@@H]2CCCN(Cc3cccc(OCCO)c3)C2)cc1	-1	.	.	.	-1	3
Cc1[nH]c2ccccc2c1/C=N/Nc1nc2ccccc2[nH]1	-1	-1	17*	.	-5	-24
OCc1nc2ccccc2n1CCCOc1ccccc1	0	.	.	.	.	-6
COc1cccc(S(=O)(=O)N[C@@H]2CC[C@H](CC(=O)NCc3ccccc3)O[C@@H]2CO)c1	0	0	0	3	2	-1
COc1ccc(-c2ccc([C@H]3[C@@H](CO)N4C(=O)CNC[C@H]34)cc2)cc1	.	0	0	.	.	17
COc1cccc(C(O)c2nc(-c3cc(F)cc(F)c3)cs2)c1 (configuration not stated)	0	0	0	2	-1	30*
COc1ccc(NC(=O)COC(=O)c2c(C)noc2C)cc1Cl	.	0	0	-2	2	39*
Cc1ccc(N2CCN(C(=S)Nc3ccccc3)CC2)cc1	43*	.	0	.	.	?
Cc1ccc(N2C(=O)c3cccc4c(N)ccc(c34)C2=O)c2cccnc12	0	.	116*	-36	4	-1
O=C(Nc1ccc(Cl)cc1)N[C@H]1CC[C@@H](CCNC(=O)c2cc(Cl)cc(Cl)c2)O[C@H]1CO	.	0	0	.	.	3
C[C@H](CO)N1C[C@H](C)[C@H](CN(C)S(=O)(=O)c2ccc(C#N)cc2)Oc2ncc(-c3cc4ccccc4o3)cc2C1=O	0	1	-1	95*	-1	-6
O=C(c1ccccc1)c1nc[nH]c1C(=O)Nc1ccccn1	.	.	.	120*	1	.
COc1ccc(CN(C)C[C@@H]2Oc3ccc(NS(C)(=O)=O)cc3C(=O)N([C@H](C)CO)C[C@H]2C)cc1	0	7	0	-2	4	25*
COc1ccc(C(=O)NCCNc2nc3c(C)cccc3cc2C#N)cc1OC	0	0	0	16	0	29*
CO[C@@H]1CN(C)C(=O)c2cc(NS(C)(=O)=O)ccc2OC[C@H](C)N(C(=O)CN(C)C)C[C@@H]1C	0	0	0	16	2	76*
CO[C@@H]1CN(C)C(=O)c2cc(NC(=O)C3CCCC3)ccc2OC[C@@H](C)N(CCC(F)(F)F)C[C@@H]1C	0	0	0	11	-1	2
CCCN(C)C[C@H]1Oc2ncc(C#CC3(O)CCCC3)cc2C(=O)N([C@H](C)CO)C[C@H]1C	0	0	0	6	1	27*
CNC(=O)C[C@H]1CC[C@H]2[C@@H](COc3ccc(NC(=O)c4cccc(F)c4)cc3C(=O)N2C)O1	0	92*	0	5	1	11
Cc1ccc(-c2cnc3c(c2)C(=O)N([C@H](C)CO)C[C@H](C)[C@H](CN(C)C(=O)Cc2ccccc2)O3)cc1	0	0	-1	29	-1	76*
SMILES	FGF22 binding	E-sel inducer	Xi reactivation	Statin myotox sup	PglD DTNB	DENV2 CPE
CC(C)c1ccc(N(C(=O)c2snc(C(N)=O)c2N)C(C(=O)NCC2CCCO2)c2ccc(N(C)C)cc2)cc1 (configuration not stated)	0	0	0	.	-1	32*
CN(C(=O)CSc1nc(-c2ccccc2)cn1N)C(c1ccccc1)c1ccccc1	.	.	.	78*	4	.
COC(=O)C[C@H]1C[C@H]2c3cc(NC(=O)c4ccc5c(c4)OCO5)ccc3O[C@H]2[C@H](CO)O1	0	1	0	1	-3	-4
CO[C@H]1CC[C@H]2CCOc3ccc(C#N)cc3C(=O)N(C)C[C@H](OC)[C@@H](C)C(=O)N(C)C[C@H]1O2	0	0	0	7	0	5
COc1cccc(OC)c1Nc1nc(C)nc2c1nnn2Cc1ccccc1Cl	0	0	0	2	.	60*
CC(=O)c1c(C)[nH]c(C(=O)Nc2cc(F)ccc2C)c1C	43*	.	.	8	-3	1
COc1ccc(S(=O)(=O)N(C)C[C@H]2Oc3ccc(NC(=O)Nc4ccc(F)cc4)cc3C(=O)N([C@H](C)CO)C[C@@H]2C)cc1	0	0	-1	-61	5	0
N/C(Cc1cccc2ccccc12)=N\OC(=O)c1ccc2c(c1)OCO2	44*	.	0	22	-3	-8
CCCNC(=O)Nc1ccc2c(c1)C(=O)N(C)C[C@H](OC)[C@H](C)CN(C)[C@@H](C)CO2	0	0	0	13	0	101*
O=C(Cc1cccnc1)N1CC(=O)N2[C@H](C1)[C@H](c1ccc(C3=CCCC3)cc1)[C@@H]2CO	.	0	0	.	.	36*
C[C@H](CO)N1C[C@H](C)[C@H](CN(C)C(=O)Cc2ccccc2)Oc2ncc(C3=CCCCC3)cc2C1=O	0	0	-1	.	.	17
O=C1NC2(CCCCCC2)C(=O)N1Cc1cccc(Cl)c1	0	0	0	7	-2	-1
CO[C@H]1CN(C)C(=O)c2ccc(NC(=O)NC(C)C)cc2OC[C@H](C)N(Cc2cncnc2)C[C@H]1C	.	0	1	7	.	.
C[C@H](CO)N1C[C@H](C)[C@H](CN(C)Cc2ccc(C(F)(F)F)cc2)OCCCC[C@H](C)Oc2ccc(NS(=O)(=O)c3cccs3)cc2C1=O	0	0	0	.	.	-1
C[C@H](CO)N1C[C@H](C)[C@H](CN(C)Cc2ccc(C(F)(F)F)cc2)Oc2ccc(NC(=O)Nc3ccc(C(F)(F)F)cc3)cc2CC1=O	0	0	-1	21	1	63*
CN(CCC1CCCCO1)C(=O)CCc1nnc(CCc2ccccc2)o1 (configuration not stated)	0	0	0	11	-4	61*
COc1ccc(S(=O)(=O)N(C)C[C@H]2OCCCC[C@@H](C)Oc3ccc(NC(=O)Nc4cccc5ccccc45)cc3C(=O)N([C@@H](C)CO)C[C@@H]2C)cc1	1.3*	1	-1	.	3	0
CC(C)NC(=O)N(C)C[C@@H]1Oc2ccc(N(C)C)cc2C(=O)N([C@H](C)CO)C[C@@H]1C	0	0	-1	16	6	-4
C[C@@H]1CN([C@H](C)CO)C(=O)c2cc(C3=CCCC3)cnc2O[C@H]1CN(C)C(=O)Nc1ccccc1	0	49*	-1	48	3	-5
C[C@H](CO)N1C[C@H](C)[C@@H](CN(C)C(=O)C2CCC2)Oc2ncc(-c3cccc(F)c3)cc2C1=O	0	0	0	-13	-1	6
